For one series, the system named is A549. The series can be described thus: Effective dose against 50% reduction in Human lung carcinoma (A-549) cell number after 3-day incubation. It is filed as functional, cell-based.
For series [1], the system named is RPMI. The series can be described thus: Effective dose against 50% reduction in Human melanoma (RPMI)cell number after 3-day incubation. The format is functional. The note with it: 72 h, read-out: ED50 (the source's name).
Series [2] has as its system P388. Briefly: Effective dose against 50% reduction in Murine leukemia (P-388) cell number after 3-day incubation; - indicates inactive. The note with it: Mus musculus. It is filed as functional, cell-based.
Series [3] deals with HCT-8. Briefly: Effective dose against 50% reduction in Human ileocecal carcinoma (HCT-8) cell number after 3-day incubation. The format is functional. The note with it: HCT-8, 72 h, read-out: ED50 (the source's name).
Series [4] concerns TE-671. The series can be described thus: Effective dose against 50% reduction in Human CNS tumor (TE671) cell number after 3-day incubation; - indicates inactive. It is filed as functional, cell-based.
Series [5] deals with KB. Briefly: Effective dose against 50% reduction in Human epidermoid carcinoma of the nasopharynx (KB) cell number after 3-day incubation. It is filed as functional. The note with it: 72 h, read-out: ED50 (the source's name).
Series [6] deals with H9. Briefly: Effective dose against growth of HIV infected H9 lymphocytes. To be noted: Homo sapiens, read-out: ED50 (the source's name). The format is functional.
Series [7] relates to KB. Briefly: Effective dose against 50% reduction in Human epidermoid carcinoma of the nasopharynx (KB) cell number after 3-day incubation; - indicates inactive. It is filed as functional, cell-based.
The subject of series [8] is HCT-8. The series can be described thus: Effective dose against 50% reduction in Human ileocecal carcinoma (HCT-8) cell number after 3-day incubation. The format is functional, cell-based.
The nature of series [9]: Therapeutic index valued has been determined in H9 cells. The format is cell-based. The note with it: human, read-out: Therapeutic index.
Series [10] deals with H9. Briefly: Inhibitory activity against growth of uninfected H9 lymphocytes. It is filed as functional, cell-based. To be noted: Homo sapiens. Summed up: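 Uninfected H9 cultures exposed to compound diluted in medium for 4 days at 37 °C. Cell density counted in a Coulter counter; IC₅₀ determined.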
Series [11] has as its system RPMI. The series can be described thus: Effective dose against 50% reduction in Human melanoma (RPMI)cell number after 3-day incubation; - indicates inactive. The format is functional, cell-based.
The test system of series [12] is Medulloblastoma tumour cell line. The series can be described thus: Effective dose against medulloblastoma tumor cell lines. It is filed as functional. The note with it: read-out: ED50 (the source's name).
The test system of series [13] is P388. The series can be described thus: Effective dose against 50% reduction in Murine leukemia (P-388) cell number after 3-day incubation. It is filed as functional. To be noted: Mus musculus, P388, 72 h; read-out: ED50 (the source's name).
The target of series [14] is T1, DNA topoisomerase 1 (Homo sapiens) (UniProt P11387).
T1 sequence (whole entry): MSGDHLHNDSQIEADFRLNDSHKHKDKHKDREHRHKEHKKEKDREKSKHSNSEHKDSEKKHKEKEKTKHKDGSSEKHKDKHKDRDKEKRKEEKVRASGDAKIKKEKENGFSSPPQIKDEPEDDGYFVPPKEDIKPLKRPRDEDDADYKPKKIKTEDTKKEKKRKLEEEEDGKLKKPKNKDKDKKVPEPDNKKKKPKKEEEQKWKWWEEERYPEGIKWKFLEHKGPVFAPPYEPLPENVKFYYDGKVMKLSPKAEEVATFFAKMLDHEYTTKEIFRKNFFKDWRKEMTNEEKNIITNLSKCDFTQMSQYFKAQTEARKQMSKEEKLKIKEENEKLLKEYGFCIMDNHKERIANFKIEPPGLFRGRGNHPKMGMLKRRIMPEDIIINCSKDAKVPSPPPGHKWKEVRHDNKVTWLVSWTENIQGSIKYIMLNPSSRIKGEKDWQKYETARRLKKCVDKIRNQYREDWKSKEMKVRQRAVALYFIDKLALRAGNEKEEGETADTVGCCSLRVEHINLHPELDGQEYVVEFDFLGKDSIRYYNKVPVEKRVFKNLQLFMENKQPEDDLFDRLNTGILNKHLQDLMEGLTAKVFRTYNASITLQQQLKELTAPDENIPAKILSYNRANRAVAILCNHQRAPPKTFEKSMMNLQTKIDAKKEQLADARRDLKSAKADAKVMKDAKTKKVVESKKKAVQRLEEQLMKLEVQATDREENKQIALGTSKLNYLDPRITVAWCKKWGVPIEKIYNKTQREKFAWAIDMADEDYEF
Briefly: Inhibitory activity against human DNA topoisomerase I at dose 100 uM. Summed up:
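Topo I activity read as ATP-independent relaxation of supercoiled plasmid DNA. Test compound at 100 µM; % inhibition is relative to enzyme and DNA control reactions. Camptothecin served as the positive inhibitor control.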

For series [15], the system named is TE-671. The series can be described thus: Effective dose against 50% reduction in Human CNS tumor (TE671) cell number after 3-day incubation. It is filed as functional. The note with it: TE-671, 72 h, read-out: ED50 (the source's name).
Series [16] concerns KB. The series can be described thus: Cellular protein-linked DNA breaks in KB oral carcinoma cell culture treated in triplicate at 50 uM for 1 hr. The format is functional, Homo sapiens. Summed up: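 Read-out is potassium-SDS precipitable cpm in treated KB cultures, expressed as fold.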
Series [17] addresses T2, DNA topoisomerase II (Homo sapiens) (UniProt P11388+Q02880). Briefly: Inhibitory activity against human DNA topoisomerase II at dose 100 uM. It is filed as protein assay. Summed up:
(§1)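 Topo II activity read as ATP-dependent unknotting of P4 DNA. Test compound at 100 µM; % inhibition is relative to enzyme and DNA control reactions. VP-16 served as the reference inhibitor.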

Series [18] concerns the target T2, DNA topoisomerase II (Homo sapiens). Briefly: Inhibitory activity against DNA topoisomerase II at dose 100 uM. The format is protein assay. Summed up:
as §1

Another series addresses Tubulin alpha chain (Sus scrofa, UniProt P02550). Briefly: Inhibitory activity of the compound against tubulin polymerization. The format is functional.

Here are results for 11 compounds from ChEMBL document CHEMBL1129311, “Antitumor agents. 166. Synthesis and biological evaluation of 5,6,7,8-substituted-2-phenylthiochromen-4-ones” (J Med Chem, 1996).

Broadly, the IC50 is the point on the concentration scale where inhibition reaches its midpoint. Lower therefore signals inhibition by little substance. As usually defined, the inhibition is how much of the control response was suppressed.

The structures appear in SMILES notation. Converted amounts (≈) assume the structure as drawn. The source made the active and inactive calls. The rule behind the calls is not given here.

Sequence of Tubulin alpha chain (P02550 whole entry, looked up): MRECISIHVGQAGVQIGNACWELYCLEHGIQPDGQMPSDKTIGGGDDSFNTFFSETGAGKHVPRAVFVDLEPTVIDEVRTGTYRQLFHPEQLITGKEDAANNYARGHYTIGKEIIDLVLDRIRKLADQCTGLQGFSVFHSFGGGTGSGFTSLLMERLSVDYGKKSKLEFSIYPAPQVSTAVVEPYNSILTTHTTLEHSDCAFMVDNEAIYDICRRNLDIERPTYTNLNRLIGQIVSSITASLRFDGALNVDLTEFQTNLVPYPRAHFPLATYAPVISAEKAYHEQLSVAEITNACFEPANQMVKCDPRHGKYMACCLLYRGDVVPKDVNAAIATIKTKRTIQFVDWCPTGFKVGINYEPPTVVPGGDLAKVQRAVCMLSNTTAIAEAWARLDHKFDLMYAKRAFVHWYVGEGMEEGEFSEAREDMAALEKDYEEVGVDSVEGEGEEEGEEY

On to `COc1cc2sc(-c3ccccc3)cc(=O)c2cc1OC`, for which the ED50 result in the series on A549, with P388 [2] and in the series on TE-671 [4] was “inactive” in each case. For the same compound, the EC50 in the series on RPMI [1] is 8.89 mg/L (≈ 29.8 µM); with HCT-8 [3], 9.33 mg/L (≈ 31.3 µM); with KB [5], 4.23 mg/L (≈ 14.2 µM).

Turning to `O=c1cc(-c2ccccc2)sc2cc(O)ccc12`, the EC50 in the series with H9 [6] was 7 mg/L (≈ 27.5 µM). The ED50 result in the series with A549, in the series on P388 [2], in the series on KB [7], in the series with HCT-8 [8], in the series with TE-671 [4] and in the series on RPMI [11] was “inactive” each time. In addition, the selectivity ratio in [9] came out at 5.7. Also, inhibition in the series with H9 [10] was half-maximal at 40 mg/L (≈ 157 µM) (IC50).

For the compound `O=c1cc(-c2ccccc2)sc2ccccc12`, the ED50 result in the series on A549, in the series with P388 [2], in the series on KB [7], in the series with HCT-8 [8], in the series with TE-671 [4] and in the series with RPMI [11] was “inactive” in each case.

As to `COc1ccc2c(=O)cc(-c3ccccc3)sc2c1`, the ED50 entry with A549, with P388 [2], with TE-671 [4] and in the series on RPMI [11] was “inactive” in each case. The EC50 in the series with HCT-8 [3] was determined as 9.16 mg/L (≈ 34.1 µM); in the series with KB [5] it was 5.5 mg/L (≈ 20.5 µM).

As to `COc1cc(-c2oc3c(OC)c(OC)c(OC)c(O)c3c(=O)c2OC)ccc1O`, the EC50 in series [12] came to 0.99 mg/L (≈ 2.45 µM).

With `CC(=O)Oc1cc2sc(-c3ccccc3)cc(=O)c2cc1OC(C)=O`, the EC50 in the series with P388 [13] was 4.83 mg/L (≈ 13.6 µM); with H9 [6] it was 0.65 mg/L (≈ 1.83 µM); in the series with TE-671 [15], 4.58 mg/L (≈ 12.9 µM); with RPMI [1] it was 5.5 mg/L (≈ 15.5 µM); in the series with KB [5], 5.5 mg/L (≈ 15.5 µM). The inhibition in series [14] is 0%; in [17], 100%. For the same compound, the ED50 result with A549 and in the series on HCT-8 [8] was “inactive” throughout. Further, in series [9], the selectivity ratio was found to be 4.6. This compound yielded an IC50 in the series with H9 [10] of 3 mg/L (≈ 8.47 µM). In addition, in the series on KB [16], the Activity is given as 1.

Take `CC(=O)Oc1ccc2c(=O)cc(-c3ccccc3)sc2c1`: the EC50 in the series on H9 [6] worked out at 80 mg/L (≈ 270 µM). In addition, the ED50 entry in the series with A549, in the series on P388 [2], in the series on KB [7], in the series on HCT-8 [8], in the series on TE-671 [4] and in the series on RPMI [11] was “inactive” each time. Further, the selectivity ratio in series [9] came to 0.6. In the series on H9 [10], the IC50 was found to be 45 mg/L (≈ 152 µM).

`COc1cccc(-c2cc(O)c3cc(N4CCCC4)ccc3n2)c1` returned an inhibition in series [18] of 0%.

Turning to `COc1ccc(-c2oc3c(OC)c(OC)c(OC)c(O)c3c(=O)c2OC)cc1O`, on Tubulin alpha chain, inhibition was half-maximal at 0.83 µM (IC50).

For `O=c1cc(-c2ccccc2)sc2cccc(O)c12`, the ED50 result with A549, in the series with P388 [2], in the series on KB [7], in the series with HCT-8 [8], in the series on TE-671 [4] and in the series on RPMI [11] was “inactive” in each case.

For `Nc1cccc2c(=O)cc(-c3ccccc3)sc12`, the EC50 with P388 [13] stood at 7.46 mg/L (≈ 29.4 µM); in the series on H9 [6] it was 4 mg/L (≈ 15.8 µM); in the series with RPMI [1], 5.5 mg/L (≈ 21.7 µM). Moreover, the ED50 result in the series with A549, in the series with KB [7], with HCT-8 [8] and in the series with TE-671 [4] was “inactive” each time. The selectivity ratio in [9] is 3.8. The compound further showed an IC50 in the series on H9 [10] of 15 mg/L (≈ 59.2 µM).
